From ChEMBL document CHEMBL5137109, “Tunable Cysteine-Targeting Electrophilic Heteroaromatic Warheads Induce Ferroptosis” (J Med Chem, 2022)
pIC50: −log10 of the molar value. Activity calls are given as the source filed them. The calls are words filed in the database; no cut-off is given here.

Key:
HCT-116 = assay: Cytotoxicity against human HCT-116 cells assessed as reduction in cell viability incubated for 3 days by methylene blue staining based analysis; format: functional; details: HCT-116, 72 h
NCI-H522 [1] = assay: Cytotoxicity against human NCI-H522 cells assessed as reduction in cell viability incubated for 3 days by methylene blue staining based analysis; format: functional; details: NCI-H522, 72 h
[2] = Selectivity ratio of IC50 for human HCT-116 cells to IC50 for human NCI-H522 cells by methylene blue staining based analysis; format: functional
NCI-H522 [3] = assay: Induction of lipid peroxidation in human NCI-H522 cells assessed as increase in C11-BODIPY oxidation at 40 uM incubated for 6 hrs by flow cytometry; format: functional, cell-based
In short: (§1)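 NCI-H522 cells (~70% density) plated in dishes overnight, then treated with compound or DMSO plus C11-BODIPY 581/591 (1 μM) added at treatment. After 3 h or 6 h, cells washed, trypsinized, resuspended in PBS with 2% FBS and analysed by flow cytometry (preferably 20×10³ cells). Oxidation compared with DMSO treatment.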

NCI-H522 [4] = assay: Induction of lipid peroxidation in human NCI-H522 cells assessed as increase in C11-BODIPY oxidation at 5 uM incubated for 6 hrs by flow cytometry; format: functional, cell-based; in short: as §1
NCI-H522 [5] = assay: Cytotoxicity against human NCI-H522 cells assessed as time required to cause 50% irreversible cell death treated with compound followed by washing for every 30 mins for 6 hrs by methylene blue staining based analysis; format: functional
In short: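 NCI-H522 cells, 5*10³/well (n=3), plated overnight, then treated with compound or DMSO. Wells washed immediately after treatment and then at 30-min intervals up to 6 h; last wells not washed. Methylene blue in 50% ethanol fix/stain 30 min RT, dye dissolved in 0.1N HCl, A668. Each point taken as % survival of matching DMSO-treated cells.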

NCI-H522 [6] = assay: Induction of lipid peroxidation in human NCI-H522 cells assessed as increase in C11-BODIPY oxidation at 5 uM incubated for 3 hrs by flow cytometry; format: functional, cell-based; in short: as §1
NCI-H522 [7] = assay: Induction of lipid peroxidation in human NCI-H522 cells assessed as increase in C11-BODIPY oxidation at 20 uM incubated for 6 hrs by flow cytometry; format: functional, cell-based; in short: as §1
NCI-H522 [8] = assay: Cytotoxicity against human NCI-H522 cells assessed as reduction in cell survival at 2 uM incubated for 3 days in presence of ferroptosis inhibitor, liproxstatin-1 by methylene blue staining based analysis; format: functional; details: time 3.0 day
In short: (§2)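 NCI-H522 cells seeded at 25×10³/well (n=3), adhered overnight, then exposed to compound with or without liproxstatin-1 (0.25 μM). After 3 days, methylene blue staining with HCl elution and A668. Results given as % relative to DMSO control, mean ± SD, n=3, one-way ANOVA. Fold change is IC50 (with liproxstatin-1)/IC50 (alone).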

MDA-MB-231 = assay: Cytotoxicity against human MDA-MB-231 cells assessed as reduction in cell viability incubated for 3 days by methylene blue staining based analysis; format: functional; details: MDA-MB-231, 72 h
NCI-H522 [9] = assay: Cytotoxicity against human NCI-H522 cells assessed as reduction in cell viability incubated for 3 days in presence of ferroptosis inhibitor, liproxstatin-1 by methylene blue staining based analysis; format: functional; details: NCI-H522, 72 h; in short: as §2
U2OS = assay: Cytotoxicity against human U2OS cells assessed as reduction in cell viability incubated for 3 days by methylene blue staining based analysis; format: functional; details: 72 h
[10] = Cytotoxicity against mouse MEF cells assessed as reduction in cell viability incubated for 3 days by methylene blue staining based analysis; format: toxicity
[11] = Cytotoxicity against human WI-38 cells assessed as reduction in cell viability incubated for 3 days by methylene blue staining based analysis; format: toxicity
HeLa = assay: Cytotoxicity against human HeLa cells assessed as reduction in cell viability incubated for 3 days by methylene blue staining based analysis; format: functional; details: 72 h
[12] = Ratio of IC50 for cytotoxicity against human NCI-H522 cells in presence of ferroptosis inhibitor, liproxstatin-1 to IC50 for cytotoxicity against human NCI-H522 cells; format: functional
In short: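 NCI-H522 cells, 25*10³/well (n=3), plated overnight, treated with compound with or without Liproxstatin-1 (0.25 μM). After 3 days, methylene blue in 50% ethanol fix/stain 30 min RT, dye dissolved in 0.1N HCl, A668. Fold change = IC₅₀ with Liproxstatin-1 / IC₅₀ without.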

HT-1080 = assay: Cytotoxicity against human HT-1080 cells assessed as reduction in cell viability incubated for 3 days by methylene blue staining based analysis; format: functional; details: HT-1080, 72 h
MDA-MB-468 = assay: Cytotoxicity against human MDA-MB-468 cells assessed as reduction in cell viability incubated for 3 days by methylene blue staining based analysis; format: functional; details: MDA-MB-468, 72 h
NCI-H522 [13] = assay: Induction of lipid peroxidation in human NCI-H522 cells assessed as increase in C11-BODIPY oxidation at 10 uM incubated for 3 hrs by flow cytometry; format: functional, cell-based
In short: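 NCI-H522 cells at ~70% density, plated overnight, treated with compound or DMSO together with C11-BODIPY 581/591 (1 μM) for 3 h or 6 h. Cells then PBS-washed, trypsinised, resuspended in PBS with 2% FBS and read by flow cytometry, preferably 20*10³ cells. Oxidation compared with DMSO treatment.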

NCI-H522 [14] = assay: Induction of lipid peroxidation in human NCI-H522 cells assessed as increase in C11-BODIPY oxidation at 30 uM incubated for 6 hrs by flow cytometry; format: functional, cell-based; in short: as §1
NCI-H522 [15] = assay: Induction of lipid peroxidation in human NCI-H522 cells assessed as increase in C11-BODIPY oxidation at 10 uM incubated for 6 hrs by flow cytometry; format: functional, cell-based; in short: as §1
NCI-H522 [16] = assay: Cytotoxicity against human NCI-H522 cells assessed as reduction in cell survival at 4.5 uM incubated for 3 days in presence of ferroptosis inhibitor, liproxstatin-1 by methylene blue staining based analysis; format: functional; details: time 3.0 day; in short: as §2

Structure (SMILES)	pIC50 (HCT-116)	pIC50 (NCI-H522 [1])	Ratio IC50 [2]	further results
C=Cc1csc(Br)n1	< 4.40	< 4.40		
Ic1nc2ccccc2o1	< 4.40	4.93	3.41	
Cn1c(Br)nc2ccccc21	< 4.40	< 4.40		
CC#Cc1nc(C(=O)OCC)cs1	< 4.40	< 4.40		
CC#CC1=Nc2ccccc2C(C)(C)O1	< 4.40	5.08	>4.76	Activity (NCI-H522 [3]): Active
C=Cc1nc(C(=O)OCC)cs1	< 4.40	< 4.40		
C=Cc1nc2ccccc2[se]1	< 4.40	4.91	>3.27	
C#CC1=Nc2ccccc2C(C)(C)O1	5.25	6.05	6.3	Activity (NCI-H522 [4]): Active
COC(=O)c1ccc([C@H]2c3[nH]c4ccccc4c3CC(C(=O)OC)N2C(=O)CCl)cc1 (some centres undefined)				IT50 (NCI-H522 [5]): 1.33 h
C#Cc1nc(C(=O)Nc2ccc(OC)cc2)cs1	5.08	6.17	12.52	Activity (NCI-H522 [6]): Active
C#Cc1nc(C(=O)OCC)cs1	< 4.40	5.57	>14.98	Activity (NCI-H522 [7]): Active
C#Cc1nc(C(=O)N2CCN(c3ccc(C(F)(F)F)cc3)CC2)cs1		7.43		
Ic1nc2ccccc2[se]1	< 4.40	< 4.40		
C#Cc1ccccn1	< 4.40	< 4.40		
C#Cc1nc(C(=O)Nc2ccccc2)cs1	5.31	6.18	7.39	Activity (NCI-H522 [6]): Active
C#Cc1sc(-c2ccc(F)cc2)nc1C(=O)OCC	< 4.40	5.45	11.33	Activity (NCI-H522 [7]): Active
c1ccc2ocnc2c1 [BENZO[D]OXAZOLE]	< 4.40	< 4.40		
C#CCNC(=O)c1cscn1	< 4.40	< 4.40		
C#Cc1nccs1	< 4.40	< 4.40		
C=Cc1nc2ccccc2s1	< 4.40	< 4.40		
Cn1c(I)nc2ccccc21	4.76	5.99	17.16	Activity (NCI-H522 [8]): Active
CC#Cc1nc2ccccc2s1	< 4.40	< 4.40		
O=C(CCl)N1CCN(C(c2ccc(Cl)cc2)c2ccc(Cl)cc2)CC1	5.78	6.12		pIC50 (MDA-MB-231): 6.31; pIC50 (NCI-H522 [9]): 5.51; pIC50 (U2OS): 5.77; IC50 at 3 days [10]: 0.352 µM; IC50 at 3 days [11]: 1.74 µM; pIC50 (HeLa): 5.68; Ratio IC50 [12]: 4.12; pIC50 (HT-1080): 6.52; pIC50 (MDA-MB-468): 5.76
C#CCNC1CCC(c2csc(C#C)n2)=C1C (centres undefined)	< 4.40	5.60		Activity (NCI-H522 [7]): Active
CCOC(=O)c1csc(C#Cc2ccccc2)n1	< 4.40	< 4.40		
C#Cc1nc(C(=O)N2CCN(c3ccc(F)cc3)CC2)cs1		7.19		

Structure (SMILES)	pIC50 (HCT-116)	pIC50 (NCI-H522 [1])	Ratio IC50 [2]	further results
C#Cc1nc(C(=O)Nc2ccc(Cl)cc2)cs1	4.80	6.27	29.4	Activity (NCI-H522 [4]): Active
C#Cc1nc2ccccc2[se]1	4.60	5.66	11.5	Activity (NCI-H522 [13]): Active
C#Cc1nc(/C=C/C(=O)N2CCN(C(c3ccc(Cl)cc3)c3ccc(Cl)cc3)CC2)cs1		8.22		
Ic1nc2ccccc2s1	< 4.40	< 4.40		
C#Cc1csc(Br)n1	< 4.40	< 4.40		
C#Cc1nc(-c2ccccc2)cs1	< 4.40	5.25	>7.07	Activity (NCI-H522 [14]): Active
Cc1onc(C(=O)N2CCN(C(c3ccc(Cl)cc3)c3ccc(Cl)cc3)CC2)c1[N+](=O)[O-]	< 6.00	7.36		pIC50 (MDA-MB-231): 7.70; pIC50 (NCI-H522 [9]): 4.46; pIC50 (U2OS): 6.09; IC50 at 3 days [10]: 0.016 µM; IC50 at 3 days [11]: 0.06 µM; pIC50 (HeLa): 6.60; Ratio IC50 [12]: 784.431; pIC50 (HT-1080): 7.66; pIC50 (MDA-MB-468): 7.18
C#Cc1nc(/C=C/C(=O)Nc2ccc(Cl)cc2)cs1	4.63	6.43	62.64	Activity (NCI-H522 [6]): Active
c1ccc2[se]cnc2c1	< 4.40	< 4.40		
N#Cc1nccs1	< 4.40	< 4.40		
C#Cc1nc2ccccc2n1C	4.71	5.09	2.37	Activity (NCI-H522 [3]): Active
C#CCNC(=O)c1csc(Br)n1	< 4.40	< 4.40		
C=Cc1nc2ccccc2o1	< 4.40	< 4.40		
Cn1cnc2ccccc21	< 4.40	< 4.40		
C#Cc1ncccn1	< 4.40	< 4.40		
C#Cc1nc(C(=O)N2CCN(c3ccc(Cl)cc3)CC2)cs1		7.55		
C#Cc1nc2ccccc2o1	4.94	5.90	9.12	Activity (NCI-H522 [15]): Active
C#Cc1nc(C(=O)N2CCN(CC)CC2)cs1		< 6.00		
Brc1nc2ccccc2o1	< 4.40	< 4.40		
C#CC(=O)N1CCN(C(c2ccc(Cl)cc2)c2ccc(Cl)cc2)CC1	5.42	5.95		pIC50 (MDA-MB-231): 7.42; pIC50 (NCI-H522 [9]): 5.54; pIC50 (U2OS): 6.20; IC50 at 3 days [10]: 0.082 µM; IC50 at 3 days [11]: 0.5 µM; pIC50 (HeLa): 6.52; Ratio IC50 [12]: 2.55; pIC50 (HT-1080): 6.42; pIC50 (MDA-MB-468): 7.19
c1ccc2scnc2c1 [BENZO[D]THIAZOLE]	< 4.40	< 4.40		
Brc1nc2ccccc2s1	< 4.40	< 4.40		
C=Cc1nc2ccccc2n1C	5.02	5.63	4.05	Activity (NCI-H522 [16]): Active
C=Cc1sc(-c2ccc(F)cc2)nc1C(=O)OCC	< 4.40	< 4.40		
Brc1nc2ccccc2[se]1	< 4.40	< 4.40		
